Results of several laboratories.
Compare with care: the assays were run in different laboratories. In brackets after ≈: the same amount, converted by molar mass.
Organism: Nakaseomyces glabratus

SMILES | test | test system | conditions | endpoint | result
OC(Cn1cncn1)(Cn1cncn1)c1ccc(F)cc1F | microbial growth, broth dilution | MY1381 | – | MIC50 | 4 µg/mL (≈ 13.1 µM)
C#CCCCCCCCCC=CCC(O)CC(O)CO (centres unmarked) | microbial growth, broth dilution | ATCC90030 | – | IC50 | > 8 µg/mL
CCCCCCOc1c(OC)cc(NC(C)CCCN)c2nc(C(C)(C)C)ccc12 (centres unmarked) | microbial growth | ATCC90030 | – | IC50 | 11.5 µg/mL (≈ 27.6 µM)
O=C(O)c1nc2ccccc2c(=O)n1Cc1cn(-c2cccc(F)c2)nn1 | microbial growth, broth dilution | ATCC90030 | 24 h | IC50 | 262 µg/mL (≈ 717 µM)
CCCCCCCCCCCCCN1CCNCC1 | microbial growth, broth dilution | ATCC2001 | 48 h | MIC | 0.48 µg/mL (≈ 1.79 µM)
OC(Cn1cncn1)(Cn1cncn1)c1ccc(F)cc1F | microbial growth, broth dilution | – | 24 h | MIC90 | 16 µg/mL (≈ 52.2 µM)
O=C(O)c1nc2ccccc2c(=O)n1Cc1cn(-c2cccc([N+](=O)[O-])c2)nn1 | microbial growth, broth dilution | ATCC90030 | 24 h | IC50 | 487 µg/mL (≈ 1240 µM)
CCCCCCCCCCCCCCN1CCN(CC(O)(Cn2cncn2)c2ccc(F)cc2F)CC1 (centres unmarked) | microbial growth, broth dilution | ATCC2001 | 48 h | MIC | > 31.3 µg/mL
CCCCCOc1c(OC)cc(NC(C)CCCNC(=O)C(N)CCCNC(=N)N)c2nc(C(C)(C)C)ccc12 (centres unmarked) | microbial growth | ATCC90030 | – | IC50 | 19.1 µg/mL (≈ 34.2 µM)
CN1CCNCC1 | microbial growth, broth dilution | ATCC2001 | 48 h | MIC | > 31.3 µg/mL
CCOC(=O)c1nc2ccccc2c(=O)n1Cc1cn(-c2cccc([N+](=O)[O-])c2)nn1 | microbial growth, broth dilution | ATCC90030 | 24 h | IC50 | 354 µg/mL (≈ 842 µM)
CCCCCCCCCCCCCN1CCN(CC(O)(Cn2cncn2)c2ccc(F)cc2F)CC1 (centres unmarked) | microbial growth, broth dilution | ATCC2001 | 48 h | MIC | 0.975 µg/mL (≈ 1.93 µM)
CCOC(=O)c1nc2ccccc2c(=O)n1Cc1cn(-c2ccccc2[N+](=O)[O-])nn1 | microbial growth, broth dilution | ATCC90030 | 24 h | IC50 | 272 µg/mL (≈ 648 µM)
COc1cc(C(C)(C)C#Cc2c(C)nc(N)nc2N)cc(OC)c1OC | microbial growth, resazurin | – | – | MIC | 178 µg/mL (≈ 499 µM)
CCCCCCCCCN1CCN(CC(O)(Cn2cncn2)c2ccc(F)cc2F)CC1 (centres unmarked) | microbial growth, broth dilution | ATCC2001 | 48 h | MIC | 3.9 µg/mL (≈ 8.67 µM)
C[C@@H]1[C@H](O)[C@@H](C)/C=C/C=C/C=C/C=C/C=C/C=C/C=C/[C@H](O[C@@H]2O[C@H](C)[C@@H](O)[C@H](N)[C@@H]2O)C[C@@H]2O[C@](O)(C[C@@H](O)C[C@@H](O)[C@H](O)CC[C@@H](O)C[C@@H](O)CC(=O)O[C@H]1C)C[C@H](O)[C@H]2C(=O)O | microbial killing | ATCC90030 | – | MFC | 1.25 µg/mL (≈ 1.35 µM)
CCOC(=O)c1nc2ccccc2c(=O)n1Cc1cn(-c2ccc(Cl)cc2)nn1 | microbial growth, broth dilution | ATCC90030 | 24 h | IC50 | 195 µg/mL (≈ 476 µM)
CCCCCCCCOc1c(OC)cc(NC(C)CCCN)c2nc(C(C)(C)C)ccc12 (centres unmarked) | microbial growth | ATCC90030 | – | IC50 | 6.19 µg/mL (≈ 14 µM)
O=C(O)c1nc2ccccc2c(=O)n1Cc1cn(-c2ccc(Cl)cc2)nn1 | microbial growth, broth dilution | ATCC90030 | 24 h | IC50 | 517 µg/mL (≈ 1350 µM)
CCCCCOc1c(OC)cc(NC(C)CCCNC(=O)C(N)Cc2ccccc2)c2nc(C(C)(C)C)ccc12 (centres unmarked) | microbial growth | ATCC90030 | – | IC50 | 10.9 µg/mL (≈ 20 µM)
CCCCCCCCCCN1CCN(CC(O)(Cn2cncn2)c2ccc(F)cc2F)CC1 (centres unmarked) | microbial growth, broth dilution | ATCC2001 | 48 h | MIC | > 31.3 µg/mL
CCCCCCOc1c(OC)cc(NC(C)CCCNC(=O)C(N)Cc2cnc[nH]2)c2nc(C(C)(C)C)ccc12 (centres unmarked) | microbial growth | ATCC90030 | – | IC50 | 19.2 µg/mL (≈ 34.8 µM)
CCOC(=O)c1nc2ccccc2c(=O)n1Cc1cn(-c2cccc(OC)c2)nn1 | microbial growth, broth dilution | ATCC90030 | 24 h | IC50 | 417 µg/mL (≈ 1030 µM)
CCCCCCCCN1CCNCC1 | microbial growth, broth dilution | ATCC2001 | 48 h | MIC | > 31.3 µg/mL
COc1ccccc1-n1cc(Cn2c(C(=O)O)nc3ccccc3c2=O)nn1 | microbial growth, broth dilution | ATCC90030 | 24 h | IC50 | 29.4 µg/mL (≈ 77.9 µM)
CCCCCCCOc1c(OC)cc(NC(C)CCCN)c2nc(C(C)(C)C)cc(C)c12 (centres unmarked) | microbial growth | ATCC90030 | – | IC50 | 4.3 µg/mL (≈ 9.69 µM)
OC(Cn1cncn1)(Cn1cncn1)c1ccc(F)cc1F | microbial killing | ATCC2001 | – | MFC | > 64 µg/mL
CCCCCOc1c(OC)cc(NC(C)CCCNC(=O)C(N)CC(C)C)c2nc(C(C)(C)C)ccc12 (centres unmarked) | microbial growth | ATCC90030 | – | IC50 | 11.3 µg/mL (≈ 22 µM)
CCCCCCCCCCCCCCN1CCOCC1 | microbial growth, broth dilution | ATCC2001 | 48 h | MIC | > 31.3 µg/mL
